We go through three compounds from ChEMBL document CHEMBL4396879, “Conjugation of Short Peptides to Dibenzodiazepinone-Type Muscarinic Acetylcholine Receptor Ligands Determines M2R Selectivity” (J Med Chem, 2019).

One may read the Ki as the dissociation constant of the complex between target and ligand, obtained from inhibition or displacement.

The nature of series [1]: Stability of the compound in human plasma used as 1:2 ratio of plasma to pH 7.4 PBS assessed as intact compound at 100 uM incubated for 48 hr by LC-MS analysis. Format: ADME, cell-free. Conditions: plasma diluted with PBS (1:2), read-out: Stability. The method, boiled down:
(§1)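 Compound added at 100 μM (from 5 mM stock in acetonitrile/0.04% TFA 3:7) to heparinized human plasma/PBS pH 7.4 (1:2 v/v) with 10 μM 1-methyl-D-tryptophan as internal standard. Incubated shaking at 37 °C in triplicate. Aliquots were EtOH/acetonitrile-precipitated and analysed by RP-HPLC at 220 nm, with recovery correction against four-point calibrations.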

Series [2] is described as follows: Stability of the compound in human plasma used as 1:2 ratio of plasma to pH 7.4 PBS assessed as intact compound at 100 uM incubated for 6 hr […]. Conditions: plasma diluted with PBS (1:2), read-out: Stability. Format: ADME, cell-free.
Series [3] deals with T1, Muscarinic acetylcholine receptor M2 (Homo sapiens, UniProt P08172).
T1 sequence (P08172 whole entry): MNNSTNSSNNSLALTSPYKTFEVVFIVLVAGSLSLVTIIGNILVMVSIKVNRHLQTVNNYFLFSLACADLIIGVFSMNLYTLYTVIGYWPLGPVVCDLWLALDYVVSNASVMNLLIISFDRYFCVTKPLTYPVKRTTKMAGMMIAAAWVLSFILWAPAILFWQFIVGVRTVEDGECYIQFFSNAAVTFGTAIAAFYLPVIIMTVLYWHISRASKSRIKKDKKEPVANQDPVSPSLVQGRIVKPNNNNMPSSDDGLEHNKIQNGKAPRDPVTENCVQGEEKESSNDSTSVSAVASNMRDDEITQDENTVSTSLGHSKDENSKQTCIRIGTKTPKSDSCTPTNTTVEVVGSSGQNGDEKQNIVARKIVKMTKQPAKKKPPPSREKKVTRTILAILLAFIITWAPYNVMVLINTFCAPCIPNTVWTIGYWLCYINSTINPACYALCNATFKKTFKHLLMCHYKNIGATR
In words: Displacement of [3H]-NMS from human muscarinic M2 receptor expressed in CHO-K9 cells after 3 hrs by microbeta2 scintillation counting method. Format: cell-based. The method, boiled down:
(§2)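 [3H]NMS competition binding on intact CHO-hMxR cells in L15 medium with 1% BSA, 3 h at 22 ± 1 °C with gentle shaking. [3H]NMS was 0.2 nM (M1, M2, M3), 0.1 nM (M4) or 0.3 nM (M5). […] Cells were lysed in urea/acetic acid/Triton and counted by liquid scintillation. Ki from Cheng-Prusoff. Triplicates, ≥3 experiments.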
Background: In a radioligand displacement assay an active substance lowers the binding of a labelled ligand.

Series [4] concerns the target T2, Muscarinic acetylcholine receptor M5 (Homo sapiens, UniProt P08912).
T2 sequence (P08912 whole entry): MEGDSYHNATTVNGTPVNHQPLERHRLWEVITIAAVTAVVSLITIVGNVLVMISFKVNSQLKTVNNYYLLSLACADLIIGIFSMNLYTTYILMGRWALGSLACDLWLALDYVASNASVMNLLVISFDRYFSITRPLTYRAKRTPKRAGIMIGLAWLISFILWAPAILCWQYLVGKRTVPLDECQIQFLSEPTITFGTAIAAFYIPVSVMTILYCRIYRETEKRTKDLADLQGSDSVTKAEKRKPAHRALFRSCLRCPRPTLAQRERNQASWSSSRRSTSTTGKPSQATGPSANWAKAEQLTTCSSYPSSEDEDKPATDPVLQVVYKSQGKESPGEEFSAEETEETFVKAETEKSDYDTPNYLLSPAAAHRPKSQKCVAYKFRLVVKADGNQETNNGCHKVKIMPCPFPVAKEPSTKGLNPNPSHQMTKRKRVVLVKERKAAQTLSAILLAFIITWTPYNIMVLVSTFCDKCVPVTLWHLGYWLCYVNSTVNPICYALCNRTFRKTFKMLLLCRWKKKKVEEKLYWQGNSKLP
In words: Displacement of [3H]-NMS from human muscarinic M5 receptor expressed in CHO-K9 cells after 3 hrs by microbeta2 scintillation counting method. Format: cell-based. The method, boiled down: as §2

The target of series [5] is T3, Muscarinic acetylcholine receptor M1 (Homo sapiens, UniProt P11229).
T3 sequence (P11229 whole entry): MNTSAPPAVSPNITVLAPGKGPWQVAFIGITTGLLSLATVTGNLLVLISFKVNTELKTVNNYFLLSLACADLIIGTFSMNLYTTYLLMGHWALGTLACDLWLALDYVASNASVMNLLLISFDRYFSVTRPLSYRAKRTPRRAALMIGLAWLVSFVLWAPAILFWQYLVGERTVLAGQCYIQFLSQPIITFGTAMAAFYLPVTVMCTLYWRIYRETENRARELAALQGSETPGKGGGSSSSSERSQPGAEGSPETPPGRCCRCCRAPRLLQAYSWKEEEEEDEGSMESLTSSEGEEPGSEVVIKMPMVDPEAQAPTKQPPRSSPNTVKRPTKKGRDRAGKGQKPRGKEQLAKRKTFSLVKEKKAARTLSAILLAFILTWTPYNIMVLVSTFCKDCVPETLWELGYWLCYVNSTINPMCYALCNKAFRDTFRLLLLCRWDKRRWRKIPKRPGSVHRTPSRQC
In words: Displacement of [3H]-NMS from human muscarinic M1 receptor expressed in CHO-K9 cells after 3 hrs by microbeta2 scintillation counting method. The format is cell-based. A digest of the protocol:
as §2

Series [6] concerns the target T4, Muscarinic acetylcholine receptors; M2 & M3 (Homo sapiens) (UniProt P20309+P08172). Description: Selectivity ratio of Ki for human muscarinic M3 receptor expressed in CHO-K9 cells to Ki for human muscarinic M2 receptor expressed in CHO-K9 cells. Format: cell-based. The method, boiled down: (§3)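 Ratio of mean Ki values. Each Ki came from an individual [3H]NMS competition experiment at the given CHO-hMxR subtype, converting IC50 to Ki by Cheng-Prusoff before averaging.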

Series [7] addresses T5, Muscarinic acetylcholine receptor M3 (Homo sapiens, UniProt P20309). Description: Displacement of [3H]-NMS from human muscarinic M3 receptor expressed in CHO-K9 cells after 3 hrs by microbeta2 scintillation counting method. The format is cell-based. The method, boiled down: as §2
The target in series [8] is T6, Muscarinic acetylcholine receptors; M1 & M2 (Homo sapiens) (UniProt P11229+P08172). In words: Selectivity ratio of Ki for human muscarinic M1 receptor expressed in CHO-K9 cells to Ki for human muscarinic M2 receptor expressed in CHO-K9 cells. Format: cell-based. The method, boiled down:
as §3

Series [9] in a line: Stability of the compound in human plasma used as 1:2 ratio of plasma to pH 7.4 PBS assessed as intact compound at 100 uM incubated for 24 hr […]. Conditions: plasma diluted with PBS (1:2), read-out: Stability. Format: ADME, cell-free.
Series [10] concerns the target T7, Muscarinic acetylcholine receptor M2 and M5 (Homo sapiens) (UniProt P08172+P08912). Description: Selectivity ratio of Ki for human muscarinic M5 receptor expressed in CHO-K9 cells to Ki for human muscarinic M2 receptor expressed in CHO-K9 cells. The format is cell-based. A digest of the protocol: as §3
Series [11] deals with T8, Muscarinic acetylcholine receptor M4 (Homo sapiens, UniProt P08173).
T8 sequence (P08173 whole entry): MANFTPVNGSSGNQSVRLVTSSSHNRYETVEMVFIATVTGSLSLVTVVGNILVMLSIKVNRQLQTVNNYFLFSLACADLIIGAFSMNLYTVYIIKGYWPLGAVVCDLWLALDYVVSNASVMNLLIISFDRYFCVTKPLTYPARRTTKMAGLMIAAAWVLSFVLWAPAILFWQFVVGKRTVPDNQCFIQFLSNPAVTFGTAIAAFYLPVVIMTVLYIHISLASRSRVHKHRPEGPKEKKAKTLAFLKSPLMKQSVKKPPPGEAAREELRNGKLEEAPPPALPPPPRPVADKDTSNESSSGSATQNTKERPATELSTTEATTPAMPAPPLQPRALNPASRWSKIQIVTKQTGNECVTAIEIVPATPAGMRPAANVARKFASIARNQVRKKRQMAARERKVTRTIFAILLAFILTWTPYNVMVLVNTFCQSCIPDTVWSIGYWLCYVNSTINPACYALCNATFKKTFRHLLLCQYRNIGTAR
Description: Displacement of [3H]-NMS from human muscarinic M4 receptor expressed in CHO-K9 cells after 3 hrs by microbeta2 scintillation counting method. Format: cell-based. A digest of the protocol: as §2

For series [12], the target named is T9, Muscarinic acetylcholine receptor M2 and M4 (Homo sapiens) (UniProt P08173+P08172). In words: Selectivity ratio of Ki for human muscarinic M4 receptor expressed in CHO-K9 cells to Ki for human muscarinic M2 receptor expressed in CHO-K9 cells. Format: cell-based. The method, boiled down: as §3
The nature of series [13]: Stability of the compound in human plasma:PBS of pH 7.4 (1:2) assessed as intact compound at 100 uM incubated for 1 hr by LC-MS analysis. Format: ADME, cell-free. Conditions: plasma diluted with PBS (1:2), read-out: Stability. A digest of the protocol:
as §1

Series [14] concerns the target T5, Muscarinic acetylcholine receptor M3. Description: Binding affinity to muscarinic M3 receptor (unknown origin) expressed in CHO cells. The format is cell-based. The method, boiled down:
as §2

Series [15] addresses T2, Muscarinic acetylcholine receptor M5. In words: Binding affinity to muscarinic M5 receptor (unknown origin) expressed in CHO cells. The format is cell-based. A digest of the protocol: as §2
Series [16] concerns the target T3, Muscarinic acetylcholine receptor M1. In words: Binding affinity to muscarinic M1 receptor (unknown origin) expressed in CHO cells. The format is cell-based. The method, boiled down:
as §2

Series [17] deals with T8, Muscarinic acetylcholine receptor M4. In words: Binding affinity to muscarinic M4 receptor (unknown origin) expressed in CHO cells. Format: cell-based. A digest of the protocol: as §2
For series [18], the target named is T4, Muscarinic acetylcholine receptors; M2 & M3 (Homo sapiens). Description: Selectivity ratio of Ki for muscarinic M3 receptor (unknown origin) expressed in CHO cells to Ki for muscarinic M2 receptor (unknown origin) expressed in CHO cells. Format: cell-based. A digest of the protocol: as §3
The target in series [19] is T1, Muscarinic acetylcholine receptor M2. Description: Binding affinity to muscarinic M2 receptor (unknown origin) expressed in CHO cells. The format is cell-based. A digest of the protocol:
as §2

Series [20] deals with T6, Muscarinic acetylcholine receptors; M1 & M2 (Homo sapiens). Description: Selectivity ratio of Ki for muscarinic M1 receptor (unknown origin) expressed in CHO cells to Ki for muscarinic M2 receptor (unknown origin) expressed in CHO cells. Format: cell-based. A digest of the protocol:
as §3

In series [21] the target is T9, Muscarinic acetylcholine receptor M2 and M4 (Homo sapiens). In words: Selectivity ratio of ki for muscarinic M4 receptor (unknown origin) expressed in CHO cells to muscarinic M2 receptor (unknown origin) expressed in CHO cells. Format: cell-based. A digest of the protocol:
as §3

Series [22] concerns the target T7, Muscarinic acetylcholine receptor M2 and M5 (Homo sapiens). In words: Selectivity ratio of ki for muscarinic M5 receptor (unknown origin) expressed in CHO cells to muscarinic M2 receptor (unknown origin) expressed in CHO cells. Format: cell-based. The method, boiled down:
as §3

T5 sequence (P20309 whole entry): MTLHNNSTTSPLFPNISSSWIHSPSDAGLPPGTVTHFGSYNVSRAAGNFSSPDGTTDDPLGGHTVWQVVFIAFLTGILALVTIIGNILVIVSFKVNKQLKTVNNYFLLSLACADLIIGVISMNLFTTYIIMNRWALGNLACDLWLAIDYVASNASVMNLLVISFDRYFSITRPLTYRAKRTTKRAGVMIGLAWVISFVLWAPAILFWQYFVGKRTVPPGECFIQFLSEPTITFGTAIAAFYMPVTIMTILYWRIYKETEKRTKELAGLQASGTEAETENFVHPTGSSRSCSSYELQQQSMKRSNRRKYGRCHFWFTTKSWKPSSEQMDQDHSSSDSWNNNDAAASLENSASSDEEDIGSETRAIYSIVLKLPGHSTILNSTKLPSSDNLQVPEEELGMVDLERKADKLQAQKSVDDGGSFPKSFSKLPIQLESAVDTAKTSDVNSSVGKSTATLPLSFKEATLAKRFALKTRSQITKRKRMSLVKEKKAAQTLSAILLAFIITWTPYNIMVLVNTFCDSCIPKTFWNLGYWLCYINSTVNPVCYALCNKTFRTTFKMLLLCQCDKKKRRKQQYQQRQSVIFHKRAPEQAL
T4 sequence (P20309 whole entry, looked up, one chain of several): as the sequence (P20309 whole entry) above

`CC(=O)N[C@@H](CCCNC(=N)N)C(=O)N[C@@H](CCCCN)C(=O)NCC(=O)NCCCCC1CCN(CC(=O)N2c3ccccc3NC(=O)c3ccccc32)CC1`: the remaining at 48 h, 100 µM in [1] turned out to be 83%. Moreover, in series [2], the remaining at 6 h, 100 µM is over 99%. The Ki in [3] was 1.48 nM; in [4], 363 nM; in series [5], 22.9 nM; in series [7] it was 776 nM; in series [11] it was 17.4 nM. For the same compound, the Ratio Ki in series [6] stood at 620; in series [8] it was 15; in series [10] it was 260; in series [12], 11. For the same compound, the remaining at 24 h, 100 µM in [9] is over 99%. In series [13], the remaining at 1 h, 100 µM is over 99%.

With `CCN(CC)CCCCC1CCN(CC(=O)N2c3ccccc3C(=O)Nc3cccnc32)CC1`, the Ki was 100 nM in [14], 1260 nM in series [15], 50.1 nM in series [16] and 7.94 nM in series [17].

Turning to `CCCC(C)(C)C(=O)N(CC)CCCC1CCN(CC(=O)N2c3ccccc3NC(=O)c3ccccc32)CC1`, the Ki in series [14] is 398 nM; in [15], 316 nM; in [19] it was 7.94 nM; in series [16], 316 nM; in [17] it was 50.1 nM. In addition, the Ratio Ki was found to be 50 in [18], 40 in series [20], 6.3 in series [21] and 40 in series [22].
